Data as given in ChEMBL document CHEMBL4396876, “Antisulfatase, Osteogenic, and Anticancer Activities of Steroid Sulfatase Inhibitor EO-33 in Mice” (J Med Chem, 2019).

Key:
Mus musculus [1] = test: Osteogenic activity in ovariectomized-induced C57BL/6 mouse model of osteoporosis assessed as recovery of tibia calcium content at 1 mg/kg, sc administered 6 days per week for 70 days by Triple Quad ICP-MS analysis relative to control; format: functional
Outline: (§1)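 Female C57BL/6 mice (63–70 days) ovariectomized under isoflurane; sham controls kept. 8/group, dosed SC in 0.1 mL MC:EtOH (92:8) for 70 days. Tibias excised and weighed (mg/g body weight). Calcium measured by ICP-MS after calcination at 600 °C for 6 h and HNO3 microwave digestion; expressed as mg/g tibia.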

Mus musculus [2] = test: Osteogenic activity in ovariectomized-induced C57BL/6 mouse model of osteoporosis assessed as recovery of tibia weight at 1 mg/kg, sc administered 6 days per week for 70 days relative to control; format: functional; outline: as §1
[3] = Toxicity in ovariectomized-induced C57BL/6 mouse model of osteoporosis assessed as effect on body weight at 1 mg/kg, sc administered 6 days per week for 70 days measured post last dose; format: organism-based; details: in vivo
Outline: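 Female C57BL/6 mice, 63-70 days old, ovariectomized under isoflurane (sham-operated controls), randomized by weight into groups of 8. Treated SC in 0.1 mL MC:EtOH (92:8) over 70 days; sham and OVX controls received vehicle alone. Mice weighed at the end of the protocol before necropsy.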

[4] = Hepatotoxicity in ovariectomized-induced C57BL/6 mouse model of osteoporosis assessed as effect on liver weight at 1 mg/kg, sc administered 6 days per week for 70 days measured post last dose by necropsy analysis; format: toxicity, organism-based; details: in vivo
Mus musculus [5] = test: Estrogenic activity in ovariectomized-induced C57BL/6 mouse model of osteoporosis assessed as stimulation of uterus weight at 1 mg/kg, sc administered 6 days per week for 70 days measured post last dose by necropsy analysis; format: ADME, organism-based; details: in vivo
[6] = (§2) Drug level in Balb/c mouse treated with 2-{[4-({(Furan-2-ylmethyl)[(5-methylthiophen-2-yl)-methyl]amino}methyl)phenyl]carbonyl}-1,2,3,4-tetrahydroisoquinolin-7-yl Sulfamate assessed as metabolite formation at 30 mg/kg, sc administered as single dose using MC/EtOH formulation by LC-MS/MS analysis; format: ADME, organism-based; details: in vivo
Outline: (§3)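 Phenol metabolite EO-29 measured by LC-MS/MS in plasma of female Balb/c mice fasted 8 h, then given a single 30 mg/kg dose of the sulfamate in MC:EtOH (92:8), 0.1 mL, SC or by gavage. Sampled at 1, 3, 7, 12 and 24 h by cardiac puncture (2–3 mice/group).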

[7] = as §2, with “po” for “sc”, “administered via gavage” for “administered”; format: ADME, organism-based; details: in vivo; outline: as §3
Mus musculus [8] = test: (§4) In vivo inhibition of STS in ovariectomized Balb/c mouse assessed as reduction in E1S-stimulated uterus weight at 5 mg/kg, sc administered once daily starting from day 2 to day 10 using MC/EtOH formulation and E1S addition on day 5 to 10 measured on day 11 relative to control; format: functional
Outline: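 Female Balb/c mice (15–20 g) ovariectomized under isoflurane, 5/group. Inhibitor given SC in 0.1 mL MC:EtOH (92:8) on days 2–10. E1S (2 µg/mouse, BID) or E1 (0.06 µg/mouse, ID) given SC on days 5–10. Vehicle controls included. Uterus dissected and weighed on day 11. Means ± SEM.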

Mus musculus [9] = test: as §4, with “Ex” for “In”, “mouse liver homogenates” for “mouse”, “transformation of [3H]-E1S into [3H]-E1” for “E1S-stimulated uterus weight”, “11 by liquid scintillation counting method” for “11”; format: functional
Outline: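 Livers collected on day 11 from the OVX Balb/c uterotrophic protocol and homogenized in cold pH 7.4 phosphate buffer with protease inhibitors. 2000 g supernatant, 100 or 500 µg protein, incubated with [3H]-E1S/E1S (final 1 µM) in PBS for 2 h at 37 °C. Xylene extraction, then scintillation counting of both phases. Result given as % E1 formed. Triplicate.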

Mus musculus [10] = test: Osteogenic activity in ovariectomized-induced C57BL/6 mouse model of osteoporosis assessed as recovery of tibia calcium content at 5 ug/kg, sc treated for 70 days by Triple Quad ICP-MS analysis relative to control; format: functional; outline: as §1
Mus musculus [11] = test: Osteogenic activity in ovariectomized-induced C57BL/6 mouse model of osteoporosis assessed as recovery of tibia weight at 5 ug/kg, sc treated for 70 days relative to control; format: functional; outline: as §1

Q: Which Activity (Mus musculus [1]) does the source give for `O=C(c1ccc(OCCN2CCCCC2)cc1)c1c(-c2ccc(O)cc2)sc2cc(O)ccc12` [RALOXIFENE] here?
A: 100%

Q: And the Activity (Mus musculus [2])?
A: 100%

Q: What about the Activity [3] of the same compound?
A: Non-Toxic

Q: And the Activity [4]?
A: Non-Toxic

Q: And the Activity (Mus musculus [5])?
A: Toxic

Q: Which results are given for `Cc1ccc(CN(Cc2ccc(C(=O)N3CCc4ccc(O)cc4C3)cc2)Cc2ccco2)s1`?
A: Drug metabolism [6]: Metabolite_Detected; Drug metabolism [7]: Metabolite_Detected

Q: Which inhibition in vivo at 5 mg/kg (Mus musculus [8]) does the source give for `COc1cc2c(cc1OS(N)(=O)=O)CC[C@@H]1[C@@H]2CC[C@@]2(C)[C@H]1CC[C@@]2(O)Cc1ccccc1` here?
A: 71%

Q: What about the inhibition in vivo at 5 mg/kg (Mus musculus [9]) of the same compound?
A: 100%

Q: Which Activity (Mus musculus [10]) does the source give for `C[C@]12CC[C@@H]3c4ccc(O)cc4CC[C@H]3[C@@H]1CC[C@@H]2O` [ESTRADIOL] here?
A: 100%

Q: And the Activity (Mus musculus [11])?
A: 100%
